Results gathered from unrelated publications.
Lines come from different studies, so protocols differ. Converted amounts (≈) assume the structure as drawn.

Nc1ccc(-c2nc(-c3ccc(Oc4ccccc4)cc3)no2)cc1 — MIC (Clostridioides difficile; microbial growth, broth dilution; 48 h): > 50 µg/mL
COc1c(C)cnc(COc2ccc(NC(=O)Nc3cccc(C(F)(F)F)c3)cc2)c1C — IC50 (L02; cell growth or viability, MTT; 72 h): > 100 µM
Cl.NCCc1cccc(Oc2ccc(-c3noc(-c4ccc(O)cc4)n3)cc2)c1 — MIC (Clostridioides difficile; microbial growth, broth dilution; 48 h): 4 µg/mL
COc1ccc(-c2ccc(-c3ccc(C(=N)N)nc3)s2)cc1Cl — GI50 (SF-268; cell growth or viability, SRB): 1810 nM
Cc1cccc(N(O)N=Nc2ccc(S(=O)(=O)Nc3cc(C)on3)cc2)c1 — inhibition (ABTS scavenging; 300 µg/mL): 90.2%
O=C(Nc1cc(F)c(F)c(F)c1)c1ccc(F)c(S(=O)(=O)NCc2cccc(B(O)O)c2)c1 — EC50 (Hepatitis B virus; viral replication, inhibitor, qPCR; HePAD38; 6 days): 920 nM
Cc1ccc(N(O)N=Nc2ccc(S(=O)(=O)Nc3cc(C)on3)cc2)cc1 — inhibition (ABTS scavenging; 20 µg/mL): 17.2%
O=C(N[C@H](CO)[C@H](O)c1ccc([N+](=O)[O-])cc1)C(Cl)Cl — MIC90 (Aliivibrio fischeri; microbial growth): 3.9 µg/mL (≈ 12.1 µM)
CCN(CC)CCNC(=O)c1c(C)[nH]c(/C=C2\C(=O)Nc3ccc(F)cc32)c1C — GI50 (BaF3; cell growth or viability, ATP luminescence; 72 h): 1420 nM
O=C(O)CCc1cccc(Oc2ccc(-c3noc(-c4ccc(O)cc4)n3)cc2)c1 — MIC (Clostridioides difficile; microbial growth, broth dilution; 48 h): 8 µg/mL (≈ 19.9 µM)
Cc1ccc(C)n1-c1ccc(-c2nnc(-c3ccc(Br)cc3)[nH]2)cc1 — MIC (Saccharomyces cerevisiae; microbial growth, broth dilution; ATCC9763): 4 µg/mL (≈ 10.2 µM)
O=C1O[C@H]([C@@H](O)CO)C(O)=C1O — inhibition (ABTS scavenging; 60 µg/mL): 49.9%
COc1ccnc(COc2ccc(NC(=O)Nc3ccc(F)cc3)cc2)c1OC — IC50 (L02; cell growth or viability, MTT; 72 h): > 100 µM
